# Results collected from several papers.
# Target: RAC-gamma serine/threonine-protein kinase (AKT3, Homo sapiens, UniProt Q9Y243)
Compound,read-out,mode,method,concentration,quantity,value
Cc1ccc(C(=O)NCc2ccsc2)cc1C#Cc1cn(C(C)C)c2ncnc(N)c12,enzyme activity,inhibitor,,1 µM,activity vs control,79%
Cn1c2c(Cl)c(Cl)ccc2c2cn[nH]c(=O)c21,thermal stability,,DSF,10 µM,ΔTm,0.1 °C
COc1cc(Cl)c(C(=O)N[C@@H](CN[C@H]2CC[C@@H](N)CC2)Cc2ccc(C#N)cc2)cc1-c1ccc(CN[C@H](C)c2ccc(C)cc2)o1,enzyme activity,inhibitor,,1 µM,remaining activity,97%
O=C(Nc1ccc(Oc2ccc(F)cc2)cc1)N1CCc2ncccc2[C@H]1c1ccc(F)cc1,cell-free assay,,competition with immobilised ligand,1 µM,remaining binding,95%
Cn1c2c(Cl)c(Cl)ccc2c2cc(N)[nH]c(=O)c21,thermal stability,,DSF,10 µM,ΔTm,0.3 °C
Cc1sc(C(=O)NC2COC2)cc1-n1cc(NC(=O)Nc2c(F)cccc2Cl)cn1,enzyme activity,inhibitor,,10 µM,remaining activity,94.8%
CCN(CC)c1ccc(C2=NNC(=O)CC2C)cc1[N+](=O)[O-] (centres unmarked),enzyme activity,inhibitor,,10 µM,remaining activity,91%
CCN(CC)CCNC(=O)c1c(C)[nH]c(/C=C2\C(=O)Nc3ccc(F)cc32)c1C,cell-free assay,,,0.5 µM,remaining signal,71.7%
Cc1cc(NC(=O)c2cccc3cc(-c4cccc5[nH]nc(N)c45)ccc23)ccc1F,enzyme activity,inhibitor,,0.1 µM,activity vs control,90%
CO[C@@H](C)c1c(Nc2ccc([C@@H](N(C)C(=O)C3CCS(=O)(=O)CC3)C(F)(F)F)cc2)cnc2cc(Cl)nn12,cell-free assay,,competition with immobilised ligand,1 µM,remaining binding,65%
CN1CCC2(CC1)NC(=O)c1c(c3ccc(Cl)c(Cl)c3n1C)C2C#N (racemic),thermal stability,,DSF,10 µM,ΔTm,0 °C
CN(C)CC#Cc1ccc(OCCCc2sc(N3CCc4cccc(C(=O)Nc5nc6ccccc6s5)c4C3)nc2C(=O)O)c(F)c1,cell-free assay,,competition with immobilised ligand,1 µM,remaining binding,100%
Cc1ccc(NC(=O)c2ccc(C)c(C(F)(F)F)c2)cc1C#Cc1nn(C2CCC(O)CC2)c2ncnc(N)c12 (centres unmarked),cell-free assay,,,10 µM,remaining signal,94%
CC(C)(O)[C@H]1CC[C@H](Nc2ccc3ncc(-c4cccc(C(F)(F)F)c4)n3n2)CC1,enzyme activity,inhibitor,,1 µM,remaining activity,96.5%
O=C(Nc1cnn(-c2csc(C(=O)NC3COC3)c2)c1)Nc1c(F)cccc1Cl,enzyme activity,inhibitor,,5 µM,remaining activity,97.6%
COc1cc(F)ccc1-c1ncnc(Nc2cccc(C[S@](C)(=N)=O)c2)n1,enzyme activity,inhibitor,,10 µM,activity vs control,100%
CN(c1ccnc(CNc2nc(Nc3ccc4c(c3)CC(=O)N4)ncc2C(F)(F)F)n1)S(C)(=O)=O,cell-free assay,,competition with immobilised ligand,1 µM,remaining binding,100%
COc1cc2ncnc(Nc3ccc(Oc4ccccc4)c(C)c3C)c2cc1OC,enzyme activity,inhibitor,,1 µM,inhibition,1%
Cn1c2c(c3ccc(Cl)c(Cl)c31)C(C#N)C1(CCNCC1)NC2=O (racemic),thermal stability,,DSF,10 µM,ΔTm,-0.1 °C
Cn1cc(Cl)c2c(Oc3c(F)cc(Nc4cc(Cl)nc(N)n4)cc3F)ccnc21,cell-free assay,,competition with immobilised ligand,0.1 µM,remaining binding,98%
N#CC1c2c([nH]c3c(Cl)c(Cl)ccc23)C(=O)NC12CCCCC2 (racemic),thermal stability,,DSF,10 µM,ΔTm,-0.7 °C
O=C1NC(=O)c2cc(Nc3ccc(F)cc3)c(Nc3ccc(F)cc3)cc21,cell-free assay,,,0.5 µM,remaining signal,100%
Cc1c(NC(=O)c2cc(C(N)=O)nc3cc(F)ccc23)c(C(F)(F)F)nn1Cc1ccc(C(C)(C)C)cc1,cell-free assay,,competition with immobilised ligand,1 µM,remaining binding,100%
CC1(C)NC(=O)c2[nH]c3c(Cl)c(Cl)ccc3c2C1C#N (centres unmarked),thermal stability,,DSF,10 µM,ΔTm,0 °C
Cn1nc(C(=O)NCc2ccc(C(=O)O)cc2)cc1-c1ccc2[nH]ccc2c1,cell-free assay,,competition with immobilised ligand,0.1 µM,remaining binding,88%
C#Cc1cccc(Nc2ncnc3cc(OCCOC)c(OCCOC)cc23)c1,cell-free assay,,,0.5 µM,remaining signal,74.6%
CCCOc1ccc(OC)c(F)c1C(=O)c1ccc(C(=O)N[C@@H]2CNC[C@H]2NC(=O)c2ccc3[nH]ncc3c2)cc1,enzyme activity,inhibitor,,0.75 µM,remaining activity,39%
Cc1cc(NC(=O)c2cccc(S(F)(F)(F)(F)F)c2)cc(-n2ccn3nc(-c4cccnc4)cc23)c1,cell-free assay,,competition with immobilised ligand,1 µM,remaining binding,100%
O=C1Nc2ccc(Cl)cc2C1=Cc1cc(Cl)c(O)c(Cl)c1,cell-free assay,,,0.5 µM,remaining signal,96.9%
CC(C)(C)c1nc2c(s1)c1nc(N)ncc1c1ccc(NS(=O)(=O)c3c(F)cccc3F)c(F)c12,enzyme activity,inhibitor,radiometric,1 µM,remaining activity,89%
CNC(=O)c1cc(Oc2ccc(NC(=O)Nc3ccc(Cl)c(C(F)(F)F)c3)cc2)ccn1,enzyme activity,inhibitor,,10 µM,inhibition,-1%
N#CCCc1ccc2c(c1)-c1[nH]c3ccc([N+](=O)[O-])cc3c1CC(=O)N2,cell-free assay,,,0.5 µM,remaining signal,95.5%
